In assay [1] the target is T1, Adrenergic receptor alpha-2 (Rattus norvegicus, UniProt P22086+P19328+P22909).
T1 sequence (P22086 whole entry): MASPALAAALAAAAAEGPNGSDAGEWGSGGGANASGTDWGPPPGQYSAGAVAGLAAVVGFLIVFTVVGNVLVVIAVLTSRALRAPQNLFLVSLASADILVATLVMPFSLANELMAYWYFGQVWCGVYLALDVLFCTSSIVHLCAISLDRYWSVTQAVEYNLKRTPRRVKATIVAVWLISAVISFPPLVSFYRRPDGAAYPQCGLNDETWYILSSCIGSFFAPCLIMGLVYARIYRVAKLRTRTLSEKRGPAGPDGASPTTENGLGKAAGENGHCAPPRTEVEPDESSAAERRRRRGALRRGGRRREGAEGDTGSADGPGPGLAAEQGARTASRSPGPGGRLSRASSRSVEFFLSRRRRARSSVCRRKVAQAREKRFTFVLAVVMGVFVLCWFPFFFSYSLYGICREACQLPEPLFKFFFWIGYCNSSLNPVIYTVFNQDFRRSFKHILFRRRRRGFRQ
T1 sequence (P19328 whole entry): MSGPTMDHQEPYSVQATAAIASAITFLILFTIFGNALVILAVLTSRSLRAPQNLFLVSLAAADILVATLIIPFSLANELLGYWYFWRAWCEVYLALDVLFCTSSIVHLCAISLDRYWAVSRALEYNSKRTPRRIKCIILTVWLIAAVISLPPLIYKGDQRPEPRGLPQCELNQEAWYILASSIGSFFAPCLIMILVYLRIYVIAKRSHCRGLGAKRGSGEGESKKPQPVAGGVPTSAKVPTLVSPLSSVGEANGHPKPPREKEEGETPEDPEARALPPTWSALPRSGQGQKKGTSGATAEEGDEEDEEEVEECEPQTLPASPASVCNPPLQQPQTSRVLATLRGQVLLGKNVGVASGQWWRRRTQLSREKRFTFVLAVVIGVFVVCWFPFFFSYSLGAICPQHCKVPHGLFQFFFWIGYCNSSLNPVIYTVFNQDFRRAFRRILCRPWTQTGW
T1 sequence (P22909 whole entry): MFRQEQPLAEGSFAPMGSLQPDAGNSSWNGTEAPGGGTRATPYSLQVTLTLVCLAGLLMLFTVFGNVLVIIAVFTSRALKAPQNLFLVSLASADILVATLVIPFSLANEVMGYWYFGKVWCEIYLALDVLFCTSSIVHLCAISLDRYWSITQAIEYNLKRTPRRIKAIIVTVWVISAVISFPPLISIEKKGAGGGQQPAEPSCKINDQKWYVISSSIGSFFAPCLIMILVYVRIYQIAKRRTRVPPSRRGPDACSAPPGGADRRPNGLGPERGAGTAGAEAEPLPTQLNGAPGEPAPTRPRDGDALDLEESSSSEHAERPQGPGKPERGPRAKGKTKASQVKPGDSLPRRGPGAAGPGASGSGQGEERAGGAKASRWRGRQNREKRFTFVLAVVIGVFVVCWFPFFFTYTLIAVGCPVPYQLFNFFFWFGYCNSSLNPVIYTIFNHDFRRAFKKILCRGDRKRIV
Briefly: Alpha-2 adrenergic receptor blocking activity against clonidine-induced depression of the twitch response in prostatic portion of rat vas deferens. The class given is tissue-based. Summed up: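 Prostatic halves (12 mm) from male albino rat vas deferens, Krebs with propranolol 1 μM and cocaine 10 μM, 0.5–0.8 g tension, field-stimulated at 0.1 Hz, 3-ms pulses, 10-35 V. After ≥1 h equilibration, cumulative clonidine curves on twitch inhibition before and after 30 min antagonist. Dose ratios taken at 50% twitch inhibition; pA2 via Schild plot, slope constrained to -1.0.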

Assay [2] has as its target T2, Adrenergic receptor alpha-1 (Rattus norvegicus, UniProt P15823+P23944+P43140).
T2 sequence (P15823 whole entry): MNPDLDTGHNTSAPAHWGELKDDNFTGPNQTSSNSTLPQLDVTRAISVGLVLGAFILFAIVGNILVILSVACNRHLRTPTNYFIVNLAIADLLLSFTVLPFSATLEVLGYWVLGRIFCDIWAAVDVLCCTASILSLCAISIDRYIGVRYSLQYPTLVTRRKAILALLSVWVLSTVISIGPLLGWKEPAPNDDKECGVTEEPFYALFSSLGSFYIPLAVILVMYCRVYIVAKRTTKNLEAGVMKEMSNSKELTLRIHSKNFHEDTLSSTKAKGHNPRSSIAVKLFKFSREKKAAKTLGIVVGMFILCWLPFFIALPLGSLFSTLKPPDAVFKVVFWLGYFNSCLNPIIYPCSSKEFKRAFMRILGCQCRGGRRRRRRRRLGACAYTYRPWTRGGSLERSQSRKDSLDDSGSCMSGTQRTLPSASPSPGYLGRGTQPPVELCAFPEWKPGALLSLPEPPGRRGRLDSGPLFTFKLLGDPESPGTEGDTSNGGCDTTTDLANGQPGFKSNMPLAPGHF
T2 sequence (P23944 whole entry): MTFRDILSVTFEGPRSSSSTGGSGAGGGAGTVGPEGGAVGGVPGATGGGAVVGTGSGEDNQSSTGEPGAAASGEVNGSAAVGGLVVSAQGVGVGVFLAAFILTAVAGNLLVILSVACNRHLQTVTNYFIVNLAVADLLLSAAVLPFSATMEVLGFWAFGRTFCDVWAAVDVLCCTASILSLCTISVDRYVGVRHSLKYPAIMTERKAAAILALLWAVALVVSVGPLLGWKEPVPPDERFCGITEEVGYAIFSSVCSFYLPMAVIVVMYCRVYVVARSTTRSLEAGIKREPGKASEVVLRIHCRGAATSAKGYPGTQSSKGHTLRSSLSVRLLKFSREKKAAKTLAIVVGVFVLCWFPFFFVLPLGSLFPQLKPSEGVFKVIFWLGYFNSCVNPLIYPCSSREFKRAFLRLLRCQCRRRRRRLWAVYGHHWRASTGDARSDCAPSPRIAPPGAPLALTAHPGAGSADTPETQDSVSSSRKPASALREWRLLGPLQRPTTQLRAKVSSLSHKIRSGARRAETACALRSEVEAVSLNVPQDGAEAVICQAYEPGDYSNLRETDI
T2 sequence (P43140 whole entry): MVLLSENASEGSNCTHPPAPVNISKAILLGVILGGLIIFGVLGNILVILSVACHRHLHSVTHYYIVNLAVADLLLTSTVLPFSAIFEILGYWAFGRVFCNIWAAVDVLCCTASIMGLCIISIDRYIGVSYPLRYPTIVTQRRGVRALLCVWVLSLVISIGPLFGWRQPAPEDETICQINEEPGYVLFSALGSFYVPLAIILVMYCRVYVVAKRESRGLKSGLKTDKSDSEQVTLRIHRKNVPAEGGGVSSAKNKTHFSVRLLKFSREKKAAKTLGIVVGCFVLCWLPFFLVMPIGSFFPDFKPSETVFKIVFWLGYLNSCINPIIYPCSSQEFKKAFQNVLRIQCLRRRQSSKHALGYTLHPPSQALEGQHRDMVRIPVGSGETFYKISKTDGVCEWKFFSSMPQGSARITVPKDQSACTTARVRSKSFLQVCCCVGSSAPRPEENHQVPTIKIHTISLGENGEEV
In words: Alpha-1 adrenergic receptor blocking activity against norepinephrine-induced contraction in epididymal portion of rat vas deferens. The class given is tissue-based. In short, it runs like this:
(§1)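 Epididymal halves (14 mm) of vas deferens from male albino rats (175-200 g), Krebs with propranolol 1 μM and cocaine 10 μM, 0.4 g tension. Equilibrated ≥1 h; cumulative norepinephrine curves, first discarded, second control, third after 30 min antagonist. Time-control tissues run in parallel. pA2 from Schild plots constrained to slope -1.0, each concentration tested five times.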

In assay [3] the target is Adrenergic receptor alpha (Rattus norvegicus) (UniProt P15823+P23944+P43140+P22086+P19328+P22909). Briefly: The alpha-1/alpha-2 selectivity ratio is the antilog of the difference between pA2 values at alpha-1 and alpha-2 adrenoceptors.
Assay [4] concerns the target T2, Adrenergic receptor alpha-1. In words: Alpha-1-Adrenoceptor blocking activity against norepinephrine-induced contraction in epididymal portion of rat vas deferens. The class given is functional, tissue-based. Summed up: as §1

In general, pA2 refers to the negative logarithm of the molar antagonist concentration that doubles the agonist concentration needed for the same response. Low values mean lower antagonist potency, high ones higher antagonist potency.

The structures appear in SMILES notation.

Consider `COc1cccc(OC)c1OCCNC[C@@H]1COc2ccccc2C1=O`, for which the pA2 in assay [1] stood at 6.52; in assay [2], 8.93. The Selectivity in assay [3] came out at 257.

On to `COc1cccc(OC)c1OCCNCc1ccc2ccccc2c1`, for which the pA2 in assay [1] stood at 6.4; in assay [2], 7.75. Further, the Selectivity in assay [3] was found to be 22.

For `COc1cccc(OC)c1OCCNC[C@@H]1CS(=O)(=O)c2ccccc2O1`, the pA2 in assay [1] amounted to 5.8; in assay [4] it was 6.6. Besides, the Selectivity in assay [3] was determined as 6.

Take `COc1cccc(OC)c1OCCNC[C@@H]1COc2ccccc2S1`: the pA2 in assay [1] is recorded as 6.09; in assay [2], 7.94. In assay [3], the Selectivity was found to be 71.

For `COc1cccc(OC)c1OCCNC[C@@H]1COc2ccccc2[C@@H]1O`, the pA2 stood at 6.1 in assay [1] and 7.22 in assay [2]. In assay [3], the Selectivity was found to be 13.

For `COc1cccc(OC)c1OCCNC[C@@H]1CCc2ccccc2O1`, the pA2 in assay [1] is on record as 7.05; in assay [4], 9.2. Also, the Selectivity in assay [3] came out at 141.

Consider `COc1cccc(OC)c1OCCNC[C@@H]1CSc2ccccc2C1=O`, for which the figures for the pA2 in assay [1] and in assay [2] were 6.53 and 8.89, respectively. Further, the Selectivity in assay [3] amounted to 229.

On to `COc1cccc(OC)c1OCCNC[C@@H]1C[S@+]([O-])c2ccccc2O1` (relative stereo), for which the pA2 in assay [1] was determined as 6.24; in assay [2], 7.54. For the same compound, the Selectivity in assay [3] was 20.

Take `COc1cccc(OC)c1OCCNC[C@@H]1C[S@@+]([O-])c2ccccc2O1` (relative stereo): the pA2 amounted to 6.24 in assay [1] and 7.71 in assay [2]. Moreover, the Selectivity in assay [3] was 30.

`COc1cccc(OC)c1OCCNC[C@@H]1CSc2ccccc2O1`: the pA2 in assay [1] was determined as 6.15; in assay [2], 9.05. Further, the Selectivity in assay [3] was 469.

With `COc1cccc(OC)c1OCCNC[C@@H]1COc2ccccc2[C@H]1O`, the pA2 in assay [1] came to 6.09; in assay [2], 7.33. In addition, the Selectivity in assay [3] was determined as 17.

Turning to `COc1cccc(OC)c1OCCNC[C@@H]1COc2ccccc2C1`, the pA2 in assay [1] was found to be 6.28; in assay [2] it was 7.97. Besides, the Selectivity in assay [3] was found to be 49.

Take `COc1cccc(OC)c1OCCNCc1cccc2ccccc12`: the pA2 in assay [1] is reported as 6.41; in assay [2] it was 7.33. The Selectivity in assay [3] stood at 8.

For `COc1cccc(OC)c1OCCNCC1COc2ccccc2O1` (stereo not given), the pA2 amounted to 6.63 in assay [1] and 9.24 in assay [2]. Besides, the Selectivity in assay [3] came out at 407.

`COc1cccc(OC)c1OCCNCc1cc2ccccc2[nH]1`: the values for the pA2 in assay [1] and in assay [4] were 6.04 and 6.6, respectively. Moreover, the Selectivity in assay [3] was found to be 4.

These data come from ChEMBL document CHEMBL1124252, “Structure-activity relationships in 1,4-benzodioxan-related compounds. Investigation on the role of the dehydrodioxane ring on alpha 1-adrenoreceptor blocking activity” (J Med Chem, 1988).
